Results published in ChEMBL document CHEMBL4828720, “Macrocyclic Immunoproteasome Inhibitors as a Potential Therapy for Alzheimer's Disease” (J Med Chem, 2021).
Calls of active or inactive are those of the source. The calls are words filed in the database; no cut-off is given here.

Key:
[1] = target: Proteasome subunit beta type-9 (Mus musculus) (UniProt P28076); experiment: Inhibition of LMP2 in mouse BV-2 cells
[2] = system: Mus musculus; experiment: Cognitive enhancing effect in Tg2576 mouse assessed as shorter distances travelled before reaching the escape platform at 10 mg/kg, iv administered twice weekly and measured after 5 days by Morris water maze test; format: functional, organism-based; conditions: time 5.0 day
In short: (§1)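 Tg2576 mice, 9 months old, given 10 mg/kg twice weekly for 3 weeks. Morris water maze in 25 ± 1 °C water, platform hidden 1-1.5 cm below surface. Three 60-s trials a day from randomized start points for 5 days. Swim paths tracked from an overhead camera. Single probe trial on day 6 scored as time in target quadrant. n=5 treated, n=12 control on days 4-5; Student's t-test.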

[3] = system: Proteasome subunit beta type-9 (Canis lupus familiaris); experiment: Inhibition of canine 20S proteasome LMP2 activity in MDCK-II cells using Ac-PAL-AMC as fluorogenic substrate by fluorescence assay
[4] = target: T1, Proteasome subunit beta type-9 (Homo sapiens, UniProt P28065); experiment: Inhibition of human 20S proteasome LMP2 using Ac-PAL-AMC as fluorogenic substrate measured every minute for 1 hr by fluorescence assay
T1 sequence (P28065 whole entry): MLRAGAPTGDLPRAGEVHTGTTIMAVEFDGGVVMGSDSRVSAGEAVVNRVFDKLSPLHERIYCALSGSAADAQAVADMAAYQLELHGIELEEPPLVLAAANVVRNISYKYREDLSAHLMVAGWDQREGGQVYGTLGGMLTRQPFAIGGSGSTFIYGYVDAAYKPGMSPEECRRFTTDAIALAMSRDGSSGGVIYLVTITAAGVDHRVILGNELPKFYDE
In short: (§2)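 Preincubated 1 h with inhibitor at 3-10,000 nM (8 concentrations). Substrates at 100 μM: Ac-PAL-AMC (LMP2), Ac-nLPnLD-AMC (Y), Ac-ANW-AMC (LMP7). Ac-WLA-AMC (X) at 20 μM. AMC fluorescence (360/460 nm) read each minute for 1 h; 3 replicates.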

[5] = system: Mus musculus; experiment: In vivo inhibition of immunoproteasome in Tg2576 mouse assessed as reduction in serum IL-1alpha level at 10 mg/kg, iv administered twice weekly for 3 weeks by ELISA; format: functional, organism-based
In short: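 Serum from Tg2576 mice dosed at 10 mg/kg twice weekly for 3 weeks, diluted 1:5. IL-1α sandwich ELISA: samples and standards 2 h at room temperature, detection antibody 1 h, avidin-HRP 30 min. Stopped with 2N H2SO4 and read at 450 nm against a standard curve of seven twofold dilutions. n=3.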

[6] = Inhibition of human 20S proteasome Y using Ac-nLPnLD-AMC as fluorogenic substrate measured every minute for 1 hr by fluorescence assay
In short: as §2

[7] = Metabolic stability in ICR mouse whole blood at 1 uM measured upto 30 mins by LC-MS/MS analysis; format: ADME, tissue-based; conditions: 0.5 h
In short: (§3)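 Tissues from male ICR mice, 7 weeks old. Heparinized (25 IU/mL) whole blood, or liver homogenized in ice-cold PBS, prewarmed to 37 °C and spiked to a final 1 μM. Samples taken at 0, 10 and 30 min (blood) or 0, 10 and 20 min (liver). […] Remaining drug quantified by C18 LC-MS/MS.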

[8] = Toxicity in ICR mouse; conditions: in vivo
[9] = system: Proteasome subunit beta type-9 (Canis lupus familiaris); experiment: Inhibition of canine 20S proteasome LMP2 activity in MDCK-II cells overexpressing ABCG2 using Ac-PAL-AMC as fluorogenic substrate by fluorescence assay
[10] = Toxicity in Tg2576 mouse; conditions: in vivo
[11] = target: T2, Proteasome subunit beta type-9 (Mus musculus) (UniProt P28076); experiment: Inhibition of LMP2 in ICR mouse brain homogenate at 10 mg/kg, iv after 1 hr; format: organism-based
T2 sequence (whole entry): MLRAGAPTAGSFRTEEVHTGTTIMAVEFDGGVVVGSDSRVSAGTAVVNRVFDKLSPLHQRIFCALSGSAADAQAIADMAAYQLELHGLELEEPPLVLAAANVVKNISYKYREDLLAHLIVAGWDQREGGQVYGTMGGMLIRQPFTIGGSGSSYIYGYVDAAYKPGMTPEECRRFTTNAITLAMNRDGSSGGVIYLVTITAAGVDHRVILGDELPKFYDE
In short: (§4)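 ICR mice received a single intravenous dose of 10 mg/kg. Brain homogenates taken at 1 h post-dose were assayed for compound level and for LMP2 activity.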

[12] = Inhibition of human 20S proteasome X using Ac-WLA-AMC as fluorogenic substrate measured every minute for 1 hr by fluorescence assay
In short: as §2, with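 “Purified human 20S constitutive or immunoproteasome, 50 ng in 20 mM Tris-HCl, 0.5 mM EDTA, 0.035% SDS, pH 8.0. Preincubated” for “Preincubated”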

[13] = target: T1, Proteasome subunit beta type-9; experiment: Inhibition of human 20S proteasome LMP2 activity in human RPMI-8226 cells using Ac-PAL-AMC as fluorogenic substrate incubated for 72 hrs by fluorescence assay; format: cell-based
[14] = Effect on RPE structural integrity in ICR mouse by immunostaining based confocal microscopic analysis; format: ADME
In short: (§5)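 RPE collected after behavioral testing from treated Tg2576 mice and from age-matched non-transgenic ICR mice. Eyecups dissected in ice-cold PBS and retina removed. Tissue permeabilized with 0.2% Triton X-100 for 15 min, blocked with 3% BSA, then anti-β-catenin (1:100) overnight at 4 °C. Alexa 555 secondary 2 h, imaged by confocal microscopy.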

[15] = organism: Mus musculus; experiment: Protection against inflammation-triggered RPE degeneration in Tg2576 mouse by immunostaining based confocal microscopic analysis; format: functional, organism-based
In short: as §5

[16] = Metabolic stability in ICR mouse liver homogenate at 1 uM measured upto 20 mins by LC-MS/MS analysis; format: ADME, tissue-based; conditions: tissue homogenate
In short: as §3

[17] = Drug concentration in ICR mouse brain at 10 mg/kg, iv after 1 hr by LC-MS/MS analysis; format: ADME, organism-based; conditions: in vivo
In short: as §4

[18] = system: Mus musculus; experiment: Cognitive enhancing effect in Tg2576 mouse assessed as reduction in escape latency at 10 mg/kg, iv administered twice weekly and measured after 5 days by Morris water maze test; format: functional, organism-based; conditions: time 5.0 day
In short: as §1

[19] = system: Mus musculus; experiment: Cognitive enhancing effect in Tg2576 mouse assessed as latency to enter dark compartment at 10 mg/kg, iv administered twice weekly and measured on 7 and 8 days by step-through passive avoidance test; format: functional, organism-based; conditions: time 7-8 day
In short: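 Tg2576 mice (9-month-old), 10 mg/kg twice weekly for 3 weeks. Step-through passive avoidance run 48 h after the probe test. Learning trial: 0.45 mA, 3 s shock on entering the dark room. Testing trial 24 h later (day 8) without shock, timed as latency to re-enter the dark chamber from the lighted compartment. n=5; Student's t-test.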

**Q.** Which inhibition [1] does the source give for `C[C@]1(C(=O)[C@H](Cc2ccccc2)NC(=O)[C@@H]2Cc3ccc(cc3)OCCCCCCCC(=O)N3CCC[C@H]3C(=O)N2)CO1` here?
**A.** Active

**Q.** What about the Activity [2] of the same compound?
**A.** Active

**Q.** And the inhibition [3]?
**A.** Active

**Q.** What about the IC50 [4] of the same compound?
**A.** 184 nM

**Q.** And the inhibition [5]?
**A.** Active

**Q.** And the IC50 [6]?
**A.** 8380 nM

**Q.** What about the Stability [7] of the same compound?
**A.** Stable

**Q.** What about the Activity [8] of the same compound?
**A.** Non-Toxic

**Q.** And the inhibition [9]?
**A.** Active

**Q.** What about the Activity [10] of the same compound?
**A.** Non-Toxic

**Q.** And the inhibition [11]?
**A.** inactive

**Q.** And the IC50 [12]?
**A.** 4640 nM

**Q.** What about the IC50 [13] of the same compound?
**A.** 32.7 nM

**Q.** What about the Activity [14] of the same compound?
**A.** Non-Toxic

**Q.** And the Activity [15]?
**A.** Active

**Q.** What about the Stability [16] of the same compound?
**A.** Stable

**Q.** What about the Ct [17] of the same compound?
**A.** 3.5 pmol/g

**Q.** And the Activity [18]?
**A.** Active

**Q.** What about the Activity [19] of the same compound?
**A.** Active
